Experimental findings from ChEMBL document CHEMBL4513216, “Probing the Open Global Health Chemical Diversity Library for Multistage-Active Starting Points for Next-Generation Antimalarials” (ACS Infect Dis, 2020) are described below.

The structures appear in SMILES notation.

This data set in a line: Toxicity liver stage against HepG2, at 10uM. The data set is classed as cell-based. On the set-up: test concentration 10 uM, cell line HepG2-A16-CD81EGFP. Conditions: human, HepG2-A16-CD81EGFP cells; read-out: INHIBITION
A digest of the protocol: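 Uninfected HepG2-A16-CD81EGFP cells, 3 × 10^3 per well, 1536-well, plated on prespotted compound at 10 μM final, parasite-free screening media added to match infected plates; puromycin 10 μM positive, DMSO 0.5% negative; run in parallel with 48 h PbLuc assay at 37 °C, 5% CO2; viability by CellTiter-Glo luminescence, normalized to controls.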
As to `O=C(NCCCN1CCCC1=O)Nc1ccc(Br)cc1Cl`, the cytotoxicity at 10 µM is -2.18%. The figure for `CN1C[C@@H](N)C[C@H]1c1nc(-c2ccc3c(c2)OCO3)no1` is -3.75%; for `CC(=O)NC[C@H]1C[C@@H]2CCN1C[C@@H]2c1cc(-c2cccs2)nn1C` it is -7.99%. The same measure for `CC(=O)N1N=C(c2ccccc2)OC1C(=O)NCCc1ccc(C)cc1` (stereo not drawn): 0.0915%; for `CC(=O)N1N=C(c2ccco2)OC1C(=O)NCCc1ccc(F)cc1` (stereo not drawn): -1.92%; for `COc1cccc(-c2nc(C)c(C(=O)N[C@H](CO)CCSC)s2)c1`: 4.63%. For the compound `O=C(c1cc(=O)c(OCc2ccccc2F)co1)N1CCCC1`, the cytotoxicity at 10 µM is -0.321%. For the compound `CC1CCCN(C(=O)c2nnn(-c3ccc(C(F)(F)F)cc3)n2)C1` (stereo not drawn), the cytotoxicity at 10 µM was -3.43%. The figure for `CC1CCc2nc(O)c(C(=O)NCCCN3CCN(C)CC3)cc2C1` (stereo not drawn) is -11.6%; for `Cc1csc(CCNC(=O)c2cc3c(nc2O)CCC(C)C3)n1` (stereo not drawn) it is -3.91%; for `NC(=O)c1cnc(NC2CC2)nc1CCNC(=O)Cc1ccccc1` it is 4.44%.

Take `Cc1nc(C(=O)N2CCOC(Cc3ccccc3)C2)co1` (stereo not drawn): the cytotoxicity at 10 µM is -3.24%. The figure for `NCCn1nc(C2CCN(Cc3ccccc3Cl)C2)c2nccnc21` (stereo not drawn) is -14.9%; for `Cc1ccc(S(=O)(=O)Nc2ccc(N3CCOCC3)cn2)cc1` it is 3.92%; for `CC(C)CC1(C(=O)NCc2nncn2C2CC2)CCC1` it is -1.22%. On to `CS(=O)(=O)NCc1ccc(C(=O)NCc2ccc3c(c2)CCC3)o1`, for which the cytotoxicity at 10 µM was -5.61%. The figure for `Cc1noc(CCCC(=O)N(CC2CCOC2)C2CC2)n1` (stereo not drawn) is 13%; for `CCCn1nc(C(=O)NC2(c3ccc(Cl)cc3)CCCC2)ccc1=O` it is 9.46%. The same measure for `CN(c1ncccc1C#N)C1CCN(CCc2ccccn2)CC1`: 0.926%; for `Cc1ccc(S(C)(=O)=O)cc1NCC(=O)NCCC1=CCCCC1`: 0.846%.

On to `CC(C)(C)CC(NC(=O)N1CCC(C(N)=O)CC1)C(F)(F)F` (stereo not drawn), for which the cytotoxicity at 10 µM is -1.14%. The same measure for `CCC(C)(CC(=O)OC)NCc1nc(C)no1` (stereo not drawn): -5.69%; for `Cn1cnnc1CNC(=O)c1ccc(Br)cc1O`: -4.06%. `CCC(CC)(CNC(=O)OC(C)(C)C)NC(=O)C1CCOCC1`: the cytotoxicity at 10 µM was 1.85%. The figure for `CCOCCCC(=O)Nc1[nH]nc(-c2ccncc2)c1C` is 7.98%. The figure for `O=C(c1coc(-c2ccccc2)n1)N1CCCC1` is 5.47%; for `Clc1ccccc1CNC(Cn1cncn1)c1ccccc1` (stereo not drawn) it is -2.88%.

Turning to `O=C(NCC(O)c1ccc(F)cc1F)c1cccc(F)c1` (stereo not drawn), the cytotoxicity at 10 µM came to 7.43%. Take `Cc1nn(C)c(N2CCCN(C)CC2)c1CNC(=O)C(C)(C)C`: the cytotoxicity at 10 µM was -12%.

Take `CC(C)(C(=O)NCc1ccc(C#N)cc1)n1cc(Br)cn1`: the cytotoxicity at 10 µM was found to be 12.4%. The figure for `O=S(=O)(c1ccc(F)cc1)N1CCN(CCCn2ccnc2)CC1` is -5.63%; for `Cc1cc(CNC(=O)C2CCCN2C(=O)OC(C)(C)C)no1` (stereo not drawn) it is -4.12%; for `CC(C)CC(C#N)NC(=O)COC1CCCCC1` (stereo not drawn) it is 5.42%. With `CC(C)(C)c1nccc(N2CCN(C3CCS(=O)(=O)C3)CC2)n1` (stereo not drawn), the cytotoxicity at 10 µM is 1.05%. In the case of `Cc1ccc(CCNC(=O)c2cccnc2)o1`, the cytotoxicity at 10 µM is -0.996%. The same measure for `Cc1n[nH]c(C2CN(C(=O)c3ccn(C)c(=O)c3)CCO2)n1` (stereo not drawn): -5.3%. On to `COc1cccc(CN(C(=O)NC2CC2)C2CCC(O)CC2)c1` (stereo not drawn), for which the cytotoxicity at 10 µM was determined as 6.8%.

Take `Cc1cccc(C(=O)N2CCN(CCOC(C)C)CC2)n1`: the cytotoxicity at 10 µM is -0.0394%. `CN(C(=O)Nc1cccc(C#N)c1)C1CCN(c2ccccn2)CC1`: the cytotoxicity at 10 µM was 1.66%.

For `Brc1ccc(NCc2ccc(Cn3ccnc3)cc2)nc1`, the cytotoxicity at 10 µM stood at 21.8%. The same measure for `Cn1ccnc1COc1ccc(CSc2nncn2C2CC2)cc1`: 3.67%; for `COc1cccc(N2CCC(CNC(=O)NCc3ccco3)C2)c1` (stereo not drawn): -127%; for `CC(C)N(Cc1ccccc1)Cc1csc(-c2ncccn2)n1`: 7.76%. Take `CC(=O)N(CCc1nc(-c2cc(C(N)=O)co2)cs1)C(C)C`: the cytotoxicity at 10 µM is -4.91%. With `Cc1ccc(CN(C)C)cc1NC(=O)C1CC1`, the cytotoxicity at 10 µM was found to be 1.32%. The figure for `CNC(=O)COc1c(C(C)=O)ccc(Cl)c1Cl` is -0.769%. For `CN(C)c1ccc(NC(=O)N2CCCC2c2ccsc2)cn1` (stereo not drawn), the cytotoxicity at 10 µM is -7.81%.

For `Cc1nc(S(=O)(=O)N2CCSCC2)cn1C`, the cytotoxicity at 10 µM is -9.09%. For the compound `COCC(=O)N(C)Cc1ccc(OCc2cccs2)cc1`, the cytotoxicity at 10 µM amounted to 1.73%. Turning to `Cc1csc(CNC(=O)Nc2ccc3c(c2)OCO3)n1`, the cytotoxicity at 10 µM is -15.7%. With `CC(C)S(=O)(=O)NCC1CCCN(C(=O)c2ccc3c(c2)CCC3)C1` (stereo not drawn), the cytotoxicity at 10 µM was -14.7%. As for `CCc1nc(N2CCC3(CC2)OCCCC3O)ncc1C` (stereo not drawn), the cytotoxicity at 10 µM came out at 7.41%. The same measure for `COCC1CCN(C(=O)c2cn(Cc3ccccc3C(F)(F)F)nn2)C1` (stereo not drawn): 6.86%; for `CCn1c(C2CCCN(Cc3ccc(OC)c(C)c3C)C2)nn(C)c1=O` (stereo not drawn): 5.52%. For `COc1nccnc1N1CCN(Cc2ccc(F)cc2)C(=O)C1`, the cytotoxicity at 10 µM amounted to 1.27%. The figure for `CCCOCCn1ncc(N2CCCC2)cc1=O` is -10.7%; for `CCOCC(=O)N1CCC(c2nc(-c3cccnn3)no2)CC1` it is -3.3%. Consider `Cn1c(-c2ccccc2Cl)nc2cc(C(=O)NCC3(CO)CC3)cnc21`, for which the cytotoxicity at 10 µM was -4.33%. The figure for `O=C(C1CNCCO1)N1CCC(c2cc(N3CCCC3)ncn2)CC1` (stereo not drawn) is 6.15%.

As for `CO[C@H]1CNC[C@@H]1NC(=O)c1cc(C)nc2c(C)c(C)ccc12`, the cytotoxicity at 10 µM is 0.936%. The figure for `Cn1c(-c2ccccc2Cl)nc2cc(C(=O)NCCOCCO)cnc21` is -0.951%; for `Cc1cc(N2CCOC(C(F)(F)F)C2)nc(-c2ccccc2O)n1` (stereo not drawn) it is -0.238%; for `CN(Cc1cc(-c2ccccc2)no1)Cc1nccn1C` it is -2.27%. The same measure for `CN(C)CC(C)(C)CN1CCC(c2ccnc(-c3cccc(O)c3)c2)C1` (stereo not drawn): 3.36%. For `CCNc1ccnc(NCc2cn3nc(C)sc3n2)n1`, the cytotoxicity at 10 µM is -3.41%.

Consider `CO[C@H]1CN(C(=O)c2ccc(-c3cc[nH]n3)cc2)CC[C@H]1N`, for which the cytotoxicity at 10 µM was 5.29%.

For `CCCOC(C)C(=O)N1CCC(O)(c2ccc3nc(C)ccc3c2)CC1` (stereo not drawn), the cytotoxicity at 10 µM was 1.12%.

Regarding `O=C(Nc1ccc(S(=O)(=O)Nc2c(F)cccc2F)cc1)N1CCCC1`, the cytotoxicity at 10 µM turned out to be 5.66%. Turning to `CCc1cc(N2CCNCC2)n2nc(C)c(C)c2n1`, the cytotoxicity at 10 µM is -2.59%.

Regarding `CCOC(=O)C1CCCN(c2ccc(-c3nc(C)no3)cn2)C1` (stereo not drawn), the cytotoxicity at 10 µM is -3.74%.

With `CC(COc1ccccc1)NCc1nc(-c2cccnc2)no1` (stereo not drawn), the cytotoxicity at 10 µM was -14.1%. With `NC(=O)c1cc(C2CCCN(C(=O)CCc3ccncc3)C2)n[nH]1` (stereo not drawn), the cytotoxicity at 10 µM is -8.99%. In the case of `Cc1ccc(NC2CCN(C(=O)CCc3nccs3)CC2)nn1`, the cytotoxicity at 10 µM was -9.93%. The figure for `Cc1ccccc1CNC(=O)CN1CCCC(Cc2nccn2C)C1` (stereo not drawn) is -15.4%; for `Cc1ccc(-c2nnc(CN3CCCC(Cn4cncn4)C3)o2)cc1` (stereo not drawn) it is -9.07%; for `CC(O)CN1CCC(CNCc2ccccc2Cl)CC1` (stereo not drawn) it is -11.9%. The figure for `COc1cccc(COCC(=O)N2CCCCCC2)c1` is -3.48%; for `O=C(CCCc1nnc(-c2ccccc2)o1)N1CCN(C2CC2)CC1` it is -12%; for `Cc1nn(C)c(C)c1C1CCCN1CC(=O)Nc1ccc(Cl)cn1` (stereo not drawn) it is -7.1%.

Regarding `CC(C)Oc1ncccc1CNC(=O)c1ccccn1`, the cytotoxicity at 10 µM is -21.3%. In the case of `CCc1n[nH]c(C2CN(C(=O)c3cnc(C)nc3CC)CCO2)n1` (stereo not drawn), the cytotoxicity at 10 µM is -3.39%. The same measure for `CC(c1nc(C2CC2)no1)N1CCN(Cc2nnc(C3CC3)o2)CC1` (stereo not drawn): 7.7%; for `CC(C)C(=O)NCc1ccc(N(C)C)cc1`: -18.1%. The figure for `CNS(=O)(=O)c1cccc(CNC(=O)NCC2CCOC2)c1` (stereo not drawn) is -9.97%. As to `CC(C(=O)Nc1ccnn1C(C)C)N1CCCN(c2nccs2)CC1` (stereo not drawn), the cytotoxicity at 10 µM was -9.39%. The figure for `CCCc1cc(C(=O)NCCn2nc3ccccn3c2=O)[nH]n1` is -3.56%. For the compound `CCOc1cccc(NS(=O)(=O)c2cc(C(=O)O)cs2)c1`, the cytotoxicity at 10 µM is -4.41%. In the case of `O=C(CN1CC(c2nc(C3CC3)no2)C1)NCc1ccc(F)cc1`, the cytotoxicity at 10 µM was determined as 0.291%.

Regarding `Cc1ccc(CN2CCCn3cnc(COCC4CC4)c3C2)o1`, the cytotoxicity at 10 µM is 8.82%.

Consider `CC(C)N(C)[C@@H]1CCN(c2ncccn2)[C@H]1Cc1ccncc1`, for which the cytotoxicity at 10 µM is -3.42%. The figure for `CC(C)n1cnc2c1C(C(=O)N1CCOCC1)N(CC1CC1)CC2` (stereo not drawn) is 7.98%.

For `Cc1cnc(N2CCC3(C2)C(=O)N(C)CCN3Cc2cccnc2)nc1` (stereo not drawn), the cytotoxicity at 10 µM is -6.98%. Consider `CN(C)C(=O)NCc1nnn2c1CN(CC1CCOCC1)CCC2`, for which the cytotoxicity at 10 µM was -128%.

With `NCC1(c2cccc(Br)c2)CCOCC1`, the cytotoxicity at 10 µM is -8.45%. The same measure for `O=C(C1CC1)N1CC[C@@H]2[C@H](CC1)N(Cc1cccnc1)CCS2(=O)=O`: -1.84%; for `CC(C)N(C)Cc1nnn2c1CN(Cc1cccnc1)CCC2`: 11.3%.

Turning to `O=C(C1CCC1)N1C[C@H]2CC[C@@H](C1)N(S(=O)(=O)c1ccccc1)C2`, the cytotoxicity at 10 µM is -10%.

Turning to `O=c1c(=CS(=O)(=O)Nc2ccc(Cl)cc2)[nH]c(=O)n2cccc12`, the cytotoxicity at 10 µM is -7.67%.
